Measurements of several laboratories.
Lines come from different studies, so protocols differ. ≈ marks a conversion by molar mass, not a printed value.
Organism: Mycobacterium tuberculosis
Effect on: microbial growth

Compound	technique	strain	endpoint	result
O=C(OCc1cc2[nH]c(=S)n(Cc3cncnc3)c(=O)c2cc1Cl)Oc1ccccc1		H37RV	MIC90	1.94 µM (≈ 0.882 µg/mL)
CCCCCCC#Cc1cncc(-c2nnc(SCc3cc([N+](=O)[O-])cc([N+](=O)[O-])c3)n2C2CCNCC2)c1	resazurin	ERDMAN	IC50	2.6 µM
NC(=O)c1cc(Br)ccc1OCCc1cccc(F)c1			IC50	2 µM
NCC[C@H](O)C(=O)N[C@@H]1C[C@H](N)[C@@H](O[C@H]2O[C@H](CN)[C@@H](O)[C@H](O)[C@H]2O)[C@H](O)[C@H]1O[C@H]1O[C@H](CO)[C@@H](O)[C@H](N)[C@H]1O			MIC50	0.25 µg/mL (≈ 0.427 µM)
O=c1c2cc(Cl)c(CO)cc2[nH]c(=S)n1Cc1cncc(-c2nnn[nH]2)c1		H37RV	MIC90	59.2 µM (≈ 23.8 µg/mL)
COc1ccc(-c2cc(C(F)(F)F)c3c(N)c(C(=O)Nc4ccc(C)cc4C)sc3n2)cc1		H37RV	IC50	> 100 µM
CCc1ccc(CCNc2cc(-c3ccco3)nc3nncn23)cc1		H37RV	MIC	0.43 µM
CCCCCCC#Cc1cncc(-c2nnc(SCc3cc([N+](=O)[O-])cc([N+](=O)[O-])c3)n2CCOC2OC(CN)C(O)C2O)c1 (centres unmarked)	resazurin	ERDMAN	IC50	18 µM
Nc1c(C(=O)Nc2cccnc2)sc2nc(-c3ccccc3)cc(C(F)(F)F)c12		H37RV	IC50	> 100 µM
CCc1ccc(CCNc2cc(-c3ccccn3)nc3nnc(C4CC4)n23)cc1		H37RV	MIC	50 µM
NNC(=O)c1ccncc1			MIC50	0.1 µg/mL (≈ 0.729 µM)
COC(=O)OCc1cc2[nH]c(=S)n(Cc3cccnc3)c(=O)c2cc1Cl		H37RV	MIC90	3.42 µM (≈ 1.34 µg/mL)
Clc1ccc(CCNc2cc(-c3ccccn3)nc3nnc(C4CC4)n23)cc1		H37RV	MIC	36 µM
Nc1c(C(=O)Nc2ccccc2C(F)(F)F)sc2nc(-c3ccccc3)cc(C(F)(F)F)c12		H37RV	IC50	> 100 µM
CCCCCCC#Cc1cncc(-c2nnc(SCc3ccc([N+](=O)[O-])o3)n2CCCN)c1	resazurin	ERDMAN	IC50	12 µM
Cc1cccc(NC(=O)c2sc3nc(-c4cccs4)cc(C(F)(F)F)c3c2N)c1C		H37RV	IC50	> 100 µM
FC(F)(F)c1ccc(CCNc2cc(-c3ccccn3)nc3nncn23)cc1		H37RV	IC90	0.53 µM
CN(C)Cc1cc2[nH]c(=S)n(Cc3cccnc3)c(=O)c2cc1Cl		H37RV	MIC90	> 100 µM
CO[C@H]1/C=C/O[C@@]2(C)Oc3c(C)c(O)c4c(O)c(c(/C=N/N5CCN(C)CC5)c(O)c4c3C2=O)NC(=O)/C(C)=C\C=C\[C@H](C)[C@H](O)[C@@H](C)[C@@H](O)[C@@H](C)[C@H](OC(C)=O)[C@@H]1C		H37RA	MIC90	0.01 µM (≈ 0.00823 µg/mL)

Compound	technique	strain	endpoint	result
CO[C@H]1/C=C/O[C@@]2(C)Oc3c(C)c(O)c4c(O)c(c(/C=N/N5CCN(C)CC5)c(O)c4c3C2=O)NC(=O)/C(C)=C\C=C\[C@H](C)[C@H](O)[C@@H](C)[C@@H](O)[C@@H](C)[C@H](OC(C)=O)[C@@H]1C		H37RV	MIC50	0.06 µg/mL (≈ 0.0729 µM)
CCCCCCC#Cc1cncc(-c2nnc(SCc3ccc(Cl)cc3)n2CCCN)c1	resazurin	ERDMAN	IC50	29 µM
CC(C)(O)c1ccc(OCCc2cccc(F)c2)c(C(N)=O)c1			IC50	2.7 µM
Cc1cccc(NC(=O)c2sc3nc(-c4ccco4)cc(C(F)(F)F)c3c2N)c1C		H37RV	IC50	> 100 µM
CCCCCCC#Cc1cncc(-c2nnc(SC[C@H]3O[C@@H](n4ccc(=O)[nH]c4=O)[C@H](O)[C@@H]3O)n2CCO)c1	resazurin	ERDMAN	IC50	196 µM
CC(CNc1cc(-c2ccccn2)nc2nncn12)c1ccccc1 (centres unmarked)		H37RV	MIC	35 µM
COC(=O)c1cc2[nH]c(=S)n(Cc3cccnc3)c(=O)c2cc1Cl		H37RV	MIC90	> 100 µM
c1ccc(-c2cc(Nc3ccc(N4CCOCC4)cc3)n3cnnc3n2)nc1		H37RV	MIC	> 100 µM
NC(=O)c1cncc(Cn2c(=S)[nH]c3ccc(Cl)cc3c2=O)c1		H37RV	MIC90	63 µM (≈ 21.8 µg/mL)
CCC(NC(=O)c1sc2nc(-c3ccc(OC)cc3)cc(C(F)(F)F)c2c1N)c1ccccc1 (centres unmarked)		H37RV	IC50	0.55 µM
FC(F)(F)c1ccc(CCNc2cc(-c3cccs3)nc3nncn23)cc1		H37RV	IC90	0.31 µM
Nc1c(C(=O)N2CCOCC2)sc2nc(-c3ccccc3)ccc12		H37RV	IC50	46 µM
CCCCCCC#Cc1cncc(-c2nnc(SCc3cc(C(F)(F)F)cc(C(F)(F)F)c3)n2CCCN)c1	resazurin	ERDMAN	IC50	3.1 µM
O=c1c2cc(Cl)ccc2[nH]c(=S)n1Cc1ccc(-n2cccn2)nc1		H37RV	MIC90	> 100 µM
CCCCCCC#Cc1cncc(-c2nnc(SCCCn3ccc(=O)[nH]c3=O)n2C)c1	resazurin	ERDMAN	IC50	25 µM
Fc1ccc(CCOc2cc(-c3ccccn3)nc3nncn23)cc1		H37RV	MIC	> 100 µM
COc1ccc(-c2cc(C(F)(F)F)c3c(N)c(C(=O)N4CCCC4(C)C)sc3n2)cc1		H37RV	IC50	> 100 µM
COc1c(N2C[C@@H]3CCCN[C@@H]3C2)c(F)cc2c(=O)c(C(=O)O)cn(C3CC3)c12		H37RV	MIC	0.125 µg/mL
CN(C)C(=O)OCc1cc2[nH]c(=S)n(Cc3cncnc3)c(=O)c2cc1Cl		H37RV	MIC90	> 100 µM
